RGS4 block: RGS4 inhibitors, primary screen, cell-based, HEK293 M3R inducible RGS4, calcium flux. Fluo-4 calcium flux; hits give high values; triggered by carbachol at its EC20. B-score at 10 µM. 310,000 tested, 0.45% active. AID 463165, 2010;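 active = B-score, a plate-corrected calcium signal, over three deviations above library mean, with baseline fluorescence within five deviations of library mean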;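 note: RGS4 expression induced by doxycycline in cells with stable M3 receptor; B-score is computed from the integrated fluorescence ratio over baseline after carbachol; higher B-score means a larger calcium signal and so more RGS4 inhibition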
MrgX1 PAM: positive allosteric modulators of MrgX1, primary screen, HEK293 cells, Fluo-4 calcium flux; Mas-related G-protein coupled receptor member X1 (Homo sapiens), Q96LB2; FDSS; hits give high values; B-score at 10 µM; 310,000 tested, 0.63% active; AID 588675, 2011;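 active = plate-corrected calcium response at least 3 library SD above typical, normal starting fluorescence, not activating the receptor alone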;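 note: compound read alongside a low EC10 to EC30 dose of BAM8-22 agonist; peak minus trough fluorescence over baseline measured at the second addition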
Target sequence (Q96LB2 whole entry, looked up): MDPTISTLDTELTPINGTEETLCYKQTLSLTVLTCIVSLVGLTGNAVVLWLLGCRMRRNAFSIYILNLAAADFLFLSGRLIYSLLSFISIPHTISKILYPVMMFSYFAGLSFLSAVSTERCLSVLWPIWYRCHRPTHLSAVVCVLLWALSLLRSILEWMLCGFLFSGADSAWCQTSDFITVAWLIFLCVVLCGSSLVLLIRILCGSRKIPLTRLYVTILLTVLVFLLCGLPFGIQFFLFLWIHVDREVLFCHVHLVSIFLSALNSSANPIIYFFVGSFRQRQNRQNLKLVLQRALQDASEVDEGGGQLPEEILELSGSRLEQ
MrgX1 ag: agonists of human MrgX1 receptor, primary screen, HEK293 cells, Fluo-4 calcium flux; B-score at 10 µM; 310,000 tested, 0.44% active; Mas-related G-protein coupled receptor member X1 (Homo sapiens), Q96LB2; Fluo-4 calcium fluorescence, agonist mode; hits give high values;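 active = calcium response B-score plate-corrected fluorescence ratio at least 3 library SD, with starting fluorescence B-score inside 5 SD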
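Assay system: stable human MrgX1 HEK293 cell line. Quantity: 15,000 cells per well. Schedule: cells plated overnight, dye loaded 0.5 h 37 °C, 0.5 h room temperature. Detection: Fluo-4 NW calcium-flux fluorescence, kinetic read. Read-out basis: peak-minus-minimum fluorescence over baseline, converted to B scores. Control set: positive and negative control wells on each plate.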
MrgX1 antagonist: antagonists of human MrgX1 receptor, primary screen, HEK293 cells, Fluo-4 calcium flux. Mas-related G-protein coupled receptor member X1 (Homo sapiens), Q96LB2. BAM8-22 antagonism; hits give low values. B-score at 10 µM. 310,000 tested, 1.3% active. AID 588676, 2011;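 active = calcium-response B-score plate-corrected more than 3 library SD below zero, starting fluorescence within 5 deviations, no agonist response on first addition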;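 note: peak minus trough fluorescence over baseline after final BAM8-22 challenge near maximal dose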
RGS4 act: RGS4 potentiators or activators, primary screen, cell-based, HEK293 M3R inducible RGS4, calcium flux. 310,000 tested, 0.92% active. carbachol calcium flux Fluo4; hits give low values. B-score at 10 µM. AID 463111, 2010;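 active = B-score of the integrated calcium signal more than 4 SD below the library mean, with starting fluorescence not abnormally high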;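 note: negative B-score means reduced calcium response which marks RGS4 activation or potentiation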
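Reagent: ECmax carbachol challenge; Test system: M3R-expressing HEK293 line, RGS4 induced by doxycycline; Schedule: overnight RGS4 induction, 30 min dye load 37 °C, 20 min compound RT; Detection: calcium dye Fluo4 fluorescence; Read-out: Agonist-evoked peak-minus-minimum fluorescence over baseline, integrated ratio, B score.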
Of the large screens only hits and unclear results are named; the others gave an inactive call. Most compounds without a hit are left out; they make up all but 3.5% or so of the library.

CCCCn1c(NC(=O)c2ccc(F)cc2)c(C#N)c2nc3ccccc3nc21	MrgX1 ag 54
O=C(NCCCN1CCOCC1)C(=O)N/N=C/c1c2ccccc2cc2ccccc12	RGS4 act -9.2
CCS(=O)(=O)N1Cc2ccccc2CC1C(=O)N(C)Cc1ccc(OC)c(F)c1 (configuration not stated)	none
CC(=O)N(c1nc(/C=C\C(=O)O)cs1)c1ccccc1F	MrgX1 ag 32
CCOc1ccc(CCNC(=O)c2cccc(S(=O)(=O)N3CC(C)OC(C)C3)c2)cc1OCC (configuration not stated)	MrgX1 antagonist -6.5
CCOc1ccc(N(C)S(=O)(=O)c2cc(-c3cc(C)no3)ccc2C(C)C)cc1	MrgX1 antagonist -4.8
Cc1cccc(N2CC(C(=O)Nc3nccs3)CC2=O)c1C (configuration not stated)	none
Cc1cc(/C=N/n2cnnc2)c(C)n1-c1ccc(Cl)cc1	none
Cc1ccc2c(c1)/C(=N/OC(=O)c1ccc(F)cc1)CCS2	none
CCC1=NN(C(=O)c2ccc(Br)cc2)C(O)(c2ccccc2)C1 (configuration not stated)	MrgX1 ag 29.6
NNc1nc(Nc2ccccc2)nc(Nc2ccccc2)n1	none
Cc1cccc(C)c1NC(=O)Cn1nc(-c2ccc(Cl)s2)ccc1=O	none
COc1ccc(CCN2CCCn3c2nc2c3c(=O)n(Cc3ccccc3F)c(=O)n2C)cc1OC	none
Cc1ccc(C(C)C)cc1NC(=O)Nc1ccc([N+](=O)[O-])cc1	none
CCCCS(=O)(=O)/C=C\C=C/S(=O)(=O)CCCC	MrgX1 ag 33
CCCCCCCCCCSc1n[nH]c(N)n1	none
Cc1cc(/C=C2/C(=N)N3C(=NC2=O)SN=C3S(C)(=O)=O)c(C)n1-c1ccccc1F	MrgX1 PAM 11
CN(C)c1ccc(/C=C/C(=O)c2cc(Cl)ccc2O)cc1	MrgX1 antagonist -6.8
COc1ccc(NC2c3ccccc3C(=O)N2Cc2ccc3c(c2)OCO3)cc1 (configuration not stated)	none
CCOC(=O)C1=C(c2ccccc2)NC(N)=NC1c1ccc(OCc2ccc(C(=O)OC)cc2)cc1 (configuration not stated)	RGS4 act -7
O=c1cc(-c2ccc(Cl)cc2)oc(=O)[nH]1	none
CCOC(=O)N1CCN(c2nc(N(c3ccccc3)c3ccccc3)nc(-n3ccnc3)n2)CC1	RGS4 act -7.09
O=C(OCc1ccc([N+](=O)[O-])cc1)c1ccc2ccccc2n1	none
COc1ccc([N+](=O)[O-])cc1NC(=O)Cc1noc2ccccc12	MrgX1 antagonist -9.7
COc1ccccc1NS(=O)(=O)c1ccc(C)c(C(=O)NCCCN2CCCC2=O)c1	MrgX1 antagonist -9.11
CCCS(=O)(=O)c1c(S(=O)(=O)CCC)c2cnccn2c1C(=O)c1ccc(OC)cc1	MrgX1 PAM 12.9
CCCOC1CCCN(C(=O)c2cc(COc3ccc(F)c(F)c3)on2)C1 (configuration not stated)	none
CCCCN(CCCC)c1nc2ccccc2nc1C(C#N)C(=O)NCCCOC (configuration not stated)	RGS4 act -9.5
COCC(C)NCc1ccc(OC)c(Br)c1 (configuration not stated)	none
Cc1ccccc1SCC(=O)OCC(=O)Nc1sccc1C(N)=O	none
COc1ccc(C(=O)NC2=Nc3ccccc3N=C(C)C2c2ccccc2)cc1 (configuration not stated)	none
Cc1c(NC(=O)Cc2noc3ccccc23)cccc1[N+](=O)[O-]	none
COCCSc1nc(N)c(NC(=O)c2ccco2)c(=O)[nH]1	none
Cc1ccc(C(=O)N(c2ccccc2)C2CC(C)N(C(=O)c3ccco3)c3ccccc32)cc1 (configuration not stated)	MrgX1 PAM 17
CCn1c(=NC(=O)CS(=O)(=O)c2ccc(C)cc2)sc2cccc(OC)c21	none
COc1cccc(NC(=O)/C=C/c2ccco2)c1	none
COc1ccc(-c2c[n+](CC(=O)N3c4ccccc4Sc4ccccc43)c3n2CCC3)cc1	RGS4 act -8.9
